Measurements reported in ChEMBL document CHEMBL1137240, “Conjugation of adenosine and hexa-(D-arginine) leads to a nanomolar bisubstrate-analog inhibitor of basophilic protein kinases” (J Med Chem, 2006).

Experiments:
[1] = target: MAP kinase-activated protein kinase 2 (Homo sapiens) (UniProt P49137); experiment: Percent residual activity, relative to control, of MAPKAP-K2 at 1 uM concentration of inhibitor in presence of 20 uM ATP
How it was run: (§1)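 It is expressed as percent of activity in control incubations without inhibitor, as the mean of duplicate determinations. The protocol follows earlier published panel methods.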

[2] = target: Serine/threonine-protein kinase pim-2 (Homo sapiens) (UniProt Q9P1W9); experiment: Percent residual activity, relative to control, of PIM2 at 1uM concentration of inhibitor in presence of 5uM ATP; how it was run: as §1
[3] = target: 3-phosphoinositide-dependent protein kinase 1 (Homo sapiens) (UniProt O15530); experiment: Percent residual activity, relative to control, of PDK1 at 1 uM concentration of inhibitor in presence of 20 uM ATP; how it was run: as §1
[4] = target: Dual specificity tyrosine-phosphorylation-regulated kinase 1A (Homo sapiens) (UniProt Q13627); experiment: Percent residual activity, relative to control, of DYRK1a at 1 uM concentration of inhibitor in presence of 50 uM ATP; how it was run: as §1
[5] = target: Mitogen-activated protein kinase 14 (Homo sapiens) (UniProt Q16539); experiment: Percent residual activity, relative to control, of SAPK2a/p38 at 1 uM concentration of inhibitor in presence of 50 uM ATP; how it was run: as §1
[6] = target: Aurora kinase B (Homo sapiens) (UniProt Q96GD4); experiment: Percent residual activity, relative to control, of Aurora-B at 1 uM concentration of inhibitor in presence of 20 uM ATP; how it was run: as §1
[7] = target: Lymphokine-activated killer T-cell-originated protein kinase (Homo sapiens) (UniProt Q96KB5); experiment: Percent residual activity, relative to control, of PBK at 1uM concentration of inhibitor in presence of 50uM ATP; how it was run: as §1
[8] = target: Protein kinase C alpha type (Homo sapiens) (UniProt P17252); experiment: Percent residual activity, relative to control, of PKC alpha at 1uM concentration of inhibitor in presence of 20uM ATP; how it was run: as §1
[9] = target: Mitogen-activated protein kinase 10 (Homo sapiens) (UniProt P53779); experiment: Percent residual activity, relative to control, of JNK3 at 1uM concentration of inhibitor in presence of 50uM ATP; how it was run: as §1
[10] = target: Mitogen-activated protein kinase 11 (Homo sapiens) (UniProt Q15759); experiment: Percent residual activity, relative to control, of SAPK2b/p38ss2 at 1 uM concentration of inhibitor in presence of 20 uM ATP; how it was run: as §1
[11] = organism: Homo sapiens; experiment: Percent residual activity, relative to control, of CAMK-1 at 1 uM concentration of inhibitor in presence of 50 uM ATP; how it was run: as §1
[12] = target: Ribosomal protein S6 kinase (P70S6K) (Homo sapiens) (UniProt Q9UBS0+P23443); experiment: Percent residual activity, relative to control, of P70S6K at 1 uM concentration of inhibitor in presence of 20 uM ATP; format: protein-complex assay; how it was run: as §1
[13] = target: Mitogen-activated protein kinase 13 (Homo sapiens) (UniProt O15264); experiment: Percent residual activity, relative to control, of SAPK4/p38 delta at 1 uM concentration of inhibitor in presence of 5 uM ATP; how it was run: as §1
[14] = target: Inhibitor of nuclear factor kappa-B kinase subunit beta (Homo sapiens) (UniProt O14920); experiment: Percent residual activity, relative to control, of IKK beta at 1 uM concentration of inhibitor in presence of 5 uM ATP
How it was run: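 Kinase panel assay run at an ATP concentration close to the kinase's Km. Inhibitor tested at 1 µM. Activity expressed as percent residual relative to control incubations without inhibitor, as the mean of duplicate determinations.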

[15] = target: Casein kinase II (Homo sapiens) (UniProt P67870+P68400+P19784); experiment: Percent residual activity, relative to control, of CK2 at 1 uM concentration of inhibitor in presence of 5 uM ATP; format: protein-complex assay; how it was run: as §1
[16] = target: Glycogen synthase kinase-3 beta (Homo sapiens) (UniProt P49841); experiment: Percent residual activity, relative to control, of GSK3 beta at 1uM concentration of inhibitor in presence of 5uM ATP; how it was run: as §1
[17] = target: SRSF protein kinase 1 (Homo sapiens) (UniProt Q96SB4); experiment: Percent residual activity, relative to control, of SRPK1 at 1 uM concentration of inhibitor in presence of 50 uM ATP; how it was run: as §1
[18] = target: Cyclin-dependent kinase 2/cyclin A (Homo sapiens) (UniProt P24941+P20248+P78396); experiment: Percent residual activity, relative to control, of CDK2 (with cyclin A) at 1 uM concentration of inhibitor in presence of 20 uM ATP; format: protein-complex assay; how it was run: as §1
[19] = target: Eukaryotic elongation factor 2 kinase (Homo sapiens) (UniProt O00418); experiment: Percent residual activity, relative to control, of EF2K at 1 uM concentration of inhibitor in presence of 5 uM ATP; how it was run: as §1
[20] = target: MAP kinase-interacting serine/threonine-protein kinase 2 (Homo sapiens) (UniProt Q9HBH9); experiment: Percent residual activity, relative to control, of MNK2 at 1 uM concentration of inhibitor in presence of 50 uM ATP; how it was run: as §1
[21] = target: Serine/threonine-protein kinase PLK1 (Homo sapiens) (UniProt P53350); experiment: Percent residual activity, relative to control, of PLK1 at 1 uM concentration of inhibitor in presence of 5 uM ATP; how it was run: as §1
[22] = target: Serine/threonine-protein kinase Nek2 (Homo sapiens) (UniProt P51955); experiment: Percent residual activity, relative to control, of NEK2a at 1 uM concentration of inhibitor in presence of 50 uM ATP; how it was run: as §1
[23] = target: Mitogen-activated protein kinase 1 (Homo sapiens) (UniProt P28482); experiment: Percent residual activity, relative to control, of MAPK2/ERK2 at 1 uM concentration of inhibitor in presence of 50 uM ATP; how it was run: as §1
[24] = target: Mitogen-activated protein kinase 15 (Homo sapiens) (UniProt Q8TD08); experiment: Percent residual activity, relative to control, of ERK8 at 1 uM concentration of inhibitor in presence of 5 uM ATP; how it was run: as §1
[25] = target: MAP kinase-interacting serine/threonine-protein kinase 1 (Homo sapiens) (UniProt Q9BUB5); experiment: Percent residual activity, relative to control, of MNK1 at 1 uM concentration of inhibitor in presence of 50 uM ATP; how it was run: as §1

3-phosphoinositide-dependent protein kinase 1 (Homo sapiens), sequence (O15530 whole entry): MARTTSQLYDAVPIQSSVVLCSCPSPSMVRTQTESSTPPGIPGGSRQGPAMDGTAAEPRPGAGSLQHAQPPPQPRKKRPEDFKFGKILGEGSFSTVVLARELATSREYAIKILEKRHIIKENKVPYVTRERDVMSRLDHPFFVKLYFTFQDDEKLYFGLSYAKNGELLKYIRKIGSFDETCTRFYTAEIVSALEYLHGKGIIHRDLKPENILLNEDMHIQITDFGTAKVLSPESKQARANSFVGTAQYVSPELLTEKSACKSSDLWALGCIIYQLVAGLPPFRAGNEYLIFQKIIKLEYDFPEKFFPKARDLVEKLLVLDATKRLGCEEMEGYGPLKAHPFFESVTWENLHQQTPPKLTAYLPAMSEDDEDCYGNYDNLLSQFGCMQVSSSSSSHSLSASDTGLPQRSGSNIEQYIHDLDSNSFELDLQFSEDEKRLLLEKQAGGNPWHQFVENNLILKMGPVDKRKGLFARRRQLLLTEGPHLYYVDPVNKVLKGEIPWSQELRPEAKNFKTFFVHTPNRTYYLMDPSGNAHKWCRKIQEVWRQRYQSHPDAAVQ
Serine/threonine-protein kinase pim-2 (Homo sapiens), sequence (Q9P1W9 whole entry, looked up): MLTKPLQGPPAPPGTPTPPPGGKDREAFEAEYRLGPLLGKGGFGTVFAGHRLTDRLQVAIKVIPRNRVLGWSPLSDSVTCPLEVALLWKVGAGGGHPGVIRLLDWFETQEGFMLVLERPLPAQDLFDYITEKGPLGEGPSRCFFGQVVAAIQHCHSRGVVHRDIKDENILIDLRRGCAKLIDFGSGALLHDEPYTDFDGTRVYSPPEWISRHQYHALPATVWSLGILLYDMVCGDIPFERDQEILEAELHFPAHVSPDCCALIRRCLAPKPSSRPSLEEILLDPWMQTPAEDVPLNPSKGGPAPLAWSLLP
Aurora kinase B (Homo sapiens), sequence (Q96GD4 whole entry): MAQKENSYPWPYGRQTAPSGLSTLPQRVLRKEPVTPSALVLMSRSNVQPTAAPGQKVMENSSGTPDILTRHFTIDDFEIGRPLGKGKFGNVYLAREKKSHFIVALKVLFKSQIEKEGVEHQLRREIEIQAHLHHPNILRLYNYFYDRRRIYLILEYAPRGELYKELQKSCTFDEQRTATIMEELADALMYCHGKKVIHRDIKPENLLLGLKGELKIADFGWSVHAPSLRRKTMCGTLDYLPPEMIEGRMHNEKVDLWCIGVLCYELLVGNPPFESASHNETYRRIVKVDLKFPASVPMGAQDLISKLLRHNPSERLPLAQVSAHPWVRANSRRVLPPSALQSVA
Serine/threonine-protein kinase PLK1 (Homo sapiens), sequence (P53350 whole entry): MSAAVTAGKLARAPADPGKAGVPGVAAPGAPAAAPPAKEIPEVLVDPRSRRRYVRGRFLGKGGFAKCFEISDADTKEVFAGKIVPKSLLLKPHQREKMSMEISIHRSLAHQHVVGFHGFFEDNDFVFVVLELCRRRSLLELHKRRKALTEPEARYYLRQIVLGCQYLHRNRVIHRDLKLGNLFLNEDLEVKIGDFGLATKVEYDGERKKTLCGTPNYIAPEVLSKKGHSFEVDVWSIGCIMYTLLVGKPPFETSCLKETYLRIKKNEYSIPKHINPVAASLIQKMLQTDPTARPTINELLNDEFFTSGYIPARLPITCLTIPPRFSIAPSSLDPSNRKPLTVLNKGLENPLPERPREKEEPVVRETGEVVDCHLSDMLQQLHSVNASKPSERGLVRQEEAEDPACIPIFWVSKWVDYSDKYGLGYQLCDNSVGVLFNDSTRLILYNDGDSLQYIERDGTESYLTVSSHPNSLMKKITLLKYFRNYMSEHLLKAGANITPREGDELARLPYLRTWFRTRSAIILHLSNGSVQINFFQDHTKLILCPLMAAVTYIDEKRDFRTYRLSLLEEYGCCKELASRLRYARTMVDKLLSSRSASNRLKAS
Mitogen-activated protein kinase 14 (Homo sapiens), sequence (Q16539 whole entry): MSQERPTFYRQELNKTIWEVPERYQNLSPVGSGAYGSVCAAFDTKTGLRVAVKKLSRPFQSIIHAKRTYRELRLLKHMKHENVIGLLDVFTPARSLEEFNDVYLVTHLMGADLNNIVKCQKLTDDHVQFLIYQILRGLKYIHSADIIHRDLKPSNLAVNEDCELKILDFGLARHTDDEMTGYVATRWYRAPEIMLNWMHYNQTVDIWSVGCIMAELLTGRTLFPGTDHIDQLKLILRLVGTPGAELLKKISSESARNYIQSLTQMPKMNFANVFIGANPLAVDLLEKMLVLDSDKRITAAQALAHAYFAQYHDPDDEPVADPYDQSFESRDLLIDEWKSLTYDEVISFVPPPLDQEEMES
Inhibitor of nuclear factor kappa-B kinase subunit beta (Homo sapiens), sequence (O14920 whole entry): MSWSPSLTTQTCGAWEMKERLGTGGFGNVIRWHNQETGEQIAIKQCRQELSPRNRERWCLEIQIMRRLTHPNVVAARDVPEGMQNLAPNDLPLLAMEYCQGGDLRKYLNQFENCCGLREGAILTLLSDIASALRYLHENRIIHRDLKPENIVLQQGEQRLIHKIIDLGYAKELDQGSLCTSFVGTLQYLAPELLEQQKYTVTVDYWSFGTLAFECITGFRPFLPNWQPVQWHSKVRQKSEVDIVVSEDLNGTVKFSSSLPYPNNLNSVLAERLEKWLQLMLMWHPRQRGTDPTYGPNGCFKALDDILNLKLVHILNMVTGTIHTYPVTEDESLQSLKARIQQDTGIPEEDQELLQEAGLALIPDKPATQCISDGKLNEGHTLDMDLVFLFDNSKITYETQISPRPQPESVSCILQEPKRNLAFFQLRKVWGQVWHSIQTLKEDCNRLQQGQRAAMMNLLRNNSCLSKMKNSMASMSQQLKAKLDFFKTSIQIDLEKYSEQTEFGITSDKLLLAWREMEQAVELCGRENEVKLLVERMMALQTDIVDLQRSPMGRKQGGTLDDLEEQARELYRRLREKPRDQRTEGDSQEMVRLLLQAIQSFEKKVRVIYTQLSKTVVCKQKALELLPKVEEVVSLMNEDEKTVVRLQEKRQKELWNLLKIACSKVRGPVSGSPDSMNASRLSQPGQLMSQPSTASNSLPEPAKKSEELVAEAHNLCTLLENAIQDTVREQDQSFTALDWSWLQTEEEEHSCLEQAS
Serine/threonine-protein kinase Nek2 (Homo sapiens), sequence (P51955 whole entry): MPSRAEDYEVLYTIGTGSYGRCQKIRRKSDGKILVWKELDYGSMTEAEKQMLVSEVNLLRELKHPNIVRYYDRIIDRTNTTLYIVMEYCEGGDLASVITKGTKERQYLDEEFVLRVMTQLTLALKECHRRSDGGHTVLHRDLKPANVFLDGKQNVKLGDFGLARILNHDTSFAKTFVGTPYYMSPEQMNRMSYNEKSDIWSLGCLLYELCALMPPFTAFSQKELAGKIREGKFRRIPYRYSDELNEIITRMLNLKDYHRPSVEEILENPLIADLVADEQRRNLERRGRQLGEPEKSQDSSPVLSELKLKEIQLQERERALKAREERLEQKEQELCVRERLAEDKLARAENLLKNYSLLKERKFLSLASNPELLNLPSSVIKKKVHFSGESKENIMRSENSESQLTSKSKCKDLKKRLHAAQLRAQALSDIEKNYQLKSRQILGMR
Glycogen synthase kinase-3 beta (Homo sapiens), sequence (P49841 whole entry, looked up): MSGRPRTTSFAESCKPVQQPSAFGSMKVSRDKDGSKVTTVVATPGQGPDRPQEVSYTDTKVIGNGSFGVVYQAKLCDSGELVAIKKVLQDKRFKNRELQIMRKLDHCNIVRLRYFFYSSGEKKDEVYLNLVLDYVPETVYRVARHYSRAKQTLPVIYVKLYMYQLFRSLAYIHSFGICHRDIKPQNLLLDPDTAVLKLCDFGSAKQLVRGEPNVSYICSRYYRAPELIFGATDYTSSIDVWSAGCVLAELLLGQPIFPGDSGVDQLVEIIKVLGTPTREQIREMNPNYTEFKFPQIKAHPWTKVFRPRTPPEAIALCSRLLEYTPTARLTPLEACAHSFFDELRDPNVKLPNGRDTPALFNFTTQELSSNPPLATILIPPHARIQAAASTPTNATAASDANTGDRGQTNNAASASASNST
MAP kinase-interacting serine/threonine-protein kinase 2 (Homo sapiens), sequence (Q9HBH9 whole entry, looked up): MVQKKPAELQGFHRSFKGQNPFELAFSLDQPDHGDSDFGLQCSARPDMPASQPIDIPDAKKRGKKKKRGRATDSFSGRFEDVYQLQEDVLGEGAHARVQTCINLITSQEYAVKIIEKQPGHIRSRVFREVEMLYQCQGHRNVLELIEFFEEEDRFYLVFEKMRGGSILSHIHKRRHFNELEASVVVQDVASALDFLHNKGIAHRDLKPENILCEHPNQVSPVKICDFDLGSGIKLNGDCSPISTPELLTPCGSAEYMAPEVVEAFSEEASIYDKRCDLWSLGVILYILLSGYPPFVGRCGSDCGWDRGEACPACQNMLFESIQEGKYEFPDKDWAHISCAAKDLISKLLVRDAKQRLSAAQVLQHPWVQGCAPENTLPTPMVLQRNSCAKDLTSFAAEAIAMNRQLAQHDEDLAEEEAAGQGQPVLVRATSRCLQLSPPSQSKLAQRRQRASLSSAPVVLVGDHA

Compound: N=C(N)NCCC[C@@H](NC(=O)[C@@H](CCCNC(=N)N)NC(=O)[C@@H](CCCNC(=N)N)NC(=O)[C@@H](CCCNC(=N)N)NC(=O)[C@@H](CCCNC(=N)N)NC(=O)[C@@H](CCCNC(=N)N)NC(=O)CCCCCNC(=O)[C@H]1O[C@@H](n2cnc3c(N)ncnc32)[C@H](O)[C@@H]1O)C(N)=O
- Activity [1]: 85%
- Activity [2]: 38%
- Activity [3]: 62%
- Activity [4]: 72%
- Activity [5]: 79%
- Activity [6]: 103%
- Activity [7]: 88%
- Activity [8]: 31%
- Activity [9]: 91%
- Activity [10]: 85%
- Activity [11]: 15%
- Activity [12]: 7%
- Activity [13]: 107%
- Activity [14]: 94%
- Activity [15]: 104%
- Activity [16]: 56%
- Activity [17]: 100%
- Activity [18]: 88%
- Activity [19]: 92%
- Activity [20]: 99%
- Activity [21]: 81%
- Activity [22]: 82%
- Activity [23]: 100%
- Activity [24]: 50%
- Activity [25]: 102%
